Tests used:
Format in all cases: functional
NCI-H226 = test: Cytotoxicity against human NCI-H226 cells assessed as growth inhibition after 48 hrs by SRB assay; details: NCI-H226, 48 h
Outline: (§1)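 NCI 60-cell panel; compounds passing a single-dose screen (10−5 M, 48 h) were tested at five 10-fold dilutions (10−4 to 10−8 M) with 48 h drug exposure. GI50 is the molar concentration giving 50% reduction in net cell growth relative to cell numbers on day 0.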

MDA-MB-435 = test: Cytotoxicity against human MDA-MB-435 cells assessed as growth inhibition after 48 hrs by SRB assay; details: MDA-MB-435, 48 h; outline: as §1
RPMI-8226 = test: Cytotoxicity against human RPMI8226 cells assessed as growth inhibition after 48 hrs by SRB assay; details: RPMI-8226, 48 h; outline: as §1
[1] = Cytotoxicity against human HCT116 cells assessed as growth inhibition after 48 hrs by SRB assay; details: HCT-116, 48 h; outline: as §1
KM12 = test: Cytotoxicity against human KM12 cells assessed as growth inhibition after 48 hrs by SRB assay; details: KM12, 48 h; outline: as §1
[2] = Cytotoxicity against human OVCAR8 cells assessed as growth inhibition after 48 hrs by SRB assay; details: OVCAR-8, 48 h; outline: as §1
CAKI-1 = test: Cytotoxicity against human Caki1 cells assessed as growth inhibition after 48 hrs by SRB assay; details: CAKI-1, 48 h; outline: as §1
SF-539 = test: Cytotoxicity against human SF539 cells assessed as growth inhibition after 48 hrs by SRB assay; details: SF-539, 48 h; outline: as §1
MOLT-4 = test: Cytotoxicity against human MOLT4 cells assessed as growth inhibition after 48 hrs by SRB assay; details: MOLT-4, 48 h; outline: as §1
MCF7 = test: Cytotoxicity against human MCF7 cells assessed as growth inhibition after 48 hrs by SRB assay; details: MCF7, 48 h; outline: as §1
[3] = Cytotoxicity against human HCT15 cells assessed as growth inhibition after 48 hrs by SRB assay; details: HCT-15, 48 h; outline: as §1
A498 = test: Cytotoxicity against human A498 cells assessed as growth inhibition after 48 hrs by SRB assay; details: A498, 48 h; outline: as §1
NCI-H23 = test: Cytotoxicity against human NCI-H23 cells assessed as growth inhibition after 48 hrs by SRB assay; details: NCI-H23, 48 h; outline: as §1
[4] = Cytotoxicity against human UACC62 cells assessed as growth inhibition after 48 hrs by SRB assay; details: UACC-62, 48 h
SN12C = test: Cytotoxicity against human SN12C cells assessed as growth inhibition after 48 hrs by SRB assay; outline: as §1
HT-29 = test: Cytotoxicity against human HT-29 cells assessed as growth inhibition after 48 hrs by SRB assay; details: HT-29, 48 h; outline: as §1
[5] = Cytotoxicity against human OVCAR5 cells assessed as growth inhibition after 48 hrs by SRB assay; details: OVCAR-5, 48 h; outline: as §1
[6] = Cytotoxicity against human OVCAR4 cells assessed as growth inhibition after 48 hrs by SRB assay; details: OVCAR-4, 48 h; outline: as §1
[7] = Cytotoxicity against human UO31 cells assessed as growth inhibition after 48 hrs by SRB assay; details: UO-31, 48 h
IGROV-1 = test: Cytotoxicity against human IGROV1 cells assessed as growth inhibition after 48 hrs by SRB assay; details: IGROV-1, 48 h; outline: as §1
SK-MEL-5 = test: Cytotoxicity against human SK-MEL-5 cells assessed as growth inhibition after 48 hrs by SRB assay; details: SK-MEL-5, 48 h; outline: as §1
MDA-MB-231 = test: Cytotoxicity against human MDA-MB-231 cells assessed as growth inhibition after 48 hrs by SRB assay; details: MDA-MB-231, 48 h; outline: as §1
[8] = Cytotoxicity against human NCI-ADR-RES cells assessed as growth inhibition after 48 hrs by SRB assay; outline: as §1
TK-10 = test: Cytotoxicity against human TK10 cells assessed as growth inhibition after 48 hrs by SRB assay; details: TK-10, 48 h
HL-60(TB) = test: Cytotoxicity against human HL-60(TB) cells assessed as growth inhibition after 48 hrs by SRB assay; details: HL-60, 48 h
Outline: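 NCI 60-cell panel, leukemia subpanel. Five-dose screen at 10-fold dilutions from 10−4 to 10−8 M with 48 h drug exposure. GI50 is the molar concentration giving 50% reduction in net cell growth compared with cell numbers on day 0.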

U-251 = test: Cytotoxicity against human U251 cells assessed as growth inhibition after 48 hrs by SRB assay; details: U-251, 48 h
SK-OV-3 = test: Cytotoxicity against human SKOV3 cells assessed as growth inhibition after 48 hrs by SRB assay; details: SK-OV-3, 48 h; outline: as §1
[9] = Cytotoxicity against human OVCAR3 cells assessed as growth inhibition after 48 hrs by SRB assay; details: OVCAR-3, 48 h; outline: as §1
DU-145 = test: Cytotoxicity against human DU145 cells assessed as growth inhibition after 48 hrs by SRB assay; details: DU-145, 48 h; outline: as §1
786-0 = test: Cytotoxicity against human 786-0 cells assessed as growth inhibition after 48 hrs by SRB assay; details: 786-0, 48 h; outline: as §1
SW-620 = test: Cytotoxicity against human SW620 cells assessed as growth inhibition after 48 hrs by SRB assay; details: SW-620, 48 h
RXF 393 = test: Cytotoxicity against human RXF393 cells assessed as growth inhibition after 48 hrs by SRB assay; details: RXF 393, 48 h; outline: as §1
NCI-H460 = test: Cytotoxicity against human NCI-H460 cells assessed as growth inhibition after 48 hrs by SRB assay; details: NCI-H460, 48 h; outline: as §1
HCC 2998 = test: Cytotoxicity against human HCC2998 cells assessed as growth inhibition after 48 hrs by SRB assay; details: HCC 2998, 48 h; outline: as §1
[10] = Cytotoxicity against human PC3 cells assessed as growth inhibition after 48 hrs by SRB assay; details: PC-3, 48 h; outline: as §1
LOX IMVI = test: Cytotoxicity against human LOXIMVI cells assessed as growth inhibition after 48 hrs by SRB assay; outline: as §1
SNB-19 = test: Cytotoxicity against human SNB19 cells assessed as growth inhibition after 48 hrs by SRB assay; details: SNB-19, 48 h; outline: as §1
BT-549 = test: Cytotoxicity against human BT549 cells assessed as growth inhibition after 48 hrs by SRB assay; details: BT-549, 48 h; outline: as §1
SF-295 = test: Cytotoxicity against human SF295 cells assessed as growth inhibition after 48 hrs by SRB assay; details: SF-295, 48 h; outline: as §1
M14 = test: Cytotoxicity against human M14 cells assessed as growth inhibition after 48 hrs by SRB assay; details: M14, 48 h; outline: as §1
SNB-75 = test: Cytotoxicity against human SNB75 cells assessed as growth inhibition after 48 hrs by SRB assay; details: SNB-75, 48 h
COLO 205 = test: Cytotoxicity against human COLO205 cells assessed as growth inhibition after 48 hrs by SRB assay; details: COLO 205, 48 h; outline: as §1
SF-268 = test: Cytotoxicity against human SF268 cells assessed as growth inhibition after 48 hrs by SRB assay; details: SF-268, 48 h; outline: as §1

COc1ccc(/C(C#N)=C/c2cc3ccccc3o2)cc1OC
GI50 (NCI-H226): 34500 nM | GI50 (MDA-MB-435): 229 nM | GI50 (RPMI-8226): 1320 nM | GI50 [1]: 418 nM | GI50 (KM12): 356 nM | GI50 [2]: 3980 nM | GI50 (CAKI-1): 492 nM | GI50 (SF-539): 1560 nM | GI50 (MOLT-4): 548 nM | GI50 (MCF7): 446 nM | GI50 [3]: 469 nM | GI50 (A498): 540 nM | GI50 (NCI-H23): 3110 nM | GI50 [4]: 557 nM | GI50 (SN12C): 956 nM | GI50 (HT-29): 373 nM | GI50 [5]: 5230 nM | GI50 [6]: 7190 nM | GI50 [7]: 3790 nM | GI50 (IGROV-1): 1270 nM | GI50 (SK-MEL-5): 564 nM | GI50 (MDA-MB-231): 1210 nM | GI50 [8]: 317 nM | GI50 (TK-10): 2280 nM | GI50 (HL-60(TB)): 481 nM | GI50 (U-251): 760 nM | GI50 (SK-OV-3): 2490 nM | GI50 [9]: 279 nM | GI50 (DU-145): 1300 nM | GI50 (786-0): 5840 nM | GI50 (SW-620): 388 nM | GI50 (RXF 393): 1300 nM | GI50 (NCI-H460): 472 nM | GI50 (HCC 2998): 2330 nM | GI50 [10]: 2410 nM | GI50 (LOX IMVI): 930 nM | GI50 (SNB-19): 5550 nM | GI50 (BT-549): 950 nM | GI50 (SF-295): 708 nM | GI50 (M14): 437 nM | GI50 (SNB-75): 1780 nM | GI50 (COLO 205): 404 nM | GI50 (SF-268): 2050 nM

From ChEMBL document CHEMBL3407388, “Synthesis, anticancer activity and molecular docking studies on a series of heterocyclic trans-cyanocombretastatin analogues as antitubulin agents” (2015)
